ChEMBL document CHEMBL1154858, “Synthesis, in vitro antibacterial and antifungal evaluations of new alpha-hydroxyphosphonate and new alpha-acetoxyphosphonate derivatives of tetrazolo [1, 5-a] quinoline” (2010)
In brackets after ≈: the same amount, converted by molar mass.

How the values were obtained:
Assay type in all cases: functional
Bacillus subtilis [1] = assay: Antibacterial activity against Bacillus subtilis NCIM 2250 after 48 hrs by agar cup plate method
Summary of the method: (§1)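 Agar cup plate zone-of-inhibition assay on Mueller Hinton agar, with compounds dissolved in DMF and streptomycin in DMF as the reference. Plates were incubated at 37 ± 0.5 °C for 48 h. Inhibition was scored as the diameter of the growth-free zone around the cup.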

Candida albicans [2] = assay: Antifungal activity against Candida albicans MTCC 277 after 24 hrs by cup plate method; conditions: MTCC 277, 24 h
Summary of the method: (§2)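 Cup-plate MIC on Mueller Hinton agar plates containing the compound at 0 (control), 1, 2, 3, 5, 10, 15, 20, 30 and 40 (unit unclear), with compounds dissolved in DMF. Plates were read after 24 h and incubated further up to 72 h where needed. MIC is the lowest concentration giving no visible macroscopic growth.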

Candida albicans [3] = assay: Antifungal activity against Candida albicans MTCC 277 after 48 hrs by agar cup plate method
Summary of the method: (§3)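 Fungal zone-of-inhibition test in Czapek Dox medium by the agar cup method, with compounds dissolved in DMF and griseofulvin in DMF as the reference. Plates were incubated at 28 ± 0.5 °C for 48 h. Activity was taken as the diameter of the zone of inhibited growth around the cup.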

Aspergillus niger [4] = assay: Antifungal activity against Aspergillus niger NCIM 545 after 48 hrs by agar cup plate method; summary of the method: as §3
Aspergillus niger [5] = assay: Antifungal activity against Aspergillus niger NCIM 545 after 24 hrs by cup plate method; conditions: NCIM 545, 24 h; summary of the method: as §2
Escherichia coli [6] = assay: Antibacterial activity against Escherichia coli ATCC 25922 after 24 hrs by cup plate method; conditions: ATCC 25922, 24 h; summary of the method: as §2
Bacillus subtilis [7] = assay: Antibacterial activity against Bacillus subtilis NCIM 2250 after 24 hrs by cup plate method; conditions: NCIM 2250, 24 h; summary of the method: as §2
Escherichia coli [8] = assay: Antibacterial activity against Escherichia coli ATCC 25922 after 48 hrs by agar cup plate method; summary of the method: as §1

Row | Compound | diameter of the inhibition zone (DIZ) (Bacillus subtilis [1]) [mm] | MIC (Candida albicans [2]) [µg/mL] | diameter of the inhibition zone (DIZ) (Candida albicans [3]) [mm] | diameter of the inhibition zone (DIZ) (Aspergillus niger [4]) [mm] | MIC (Aspergillus niger [5]) [µg/mL] | MIC (Escherichia coli [6]) [µg/mL] | MIC (Bacillus subtilis [7]) [µg/mL] | diameter of the inhibition zone (DIZ) (Escherichia coli [8]) [mm]
1 | CCOc1ccc2c(c1)cc(C(O)P(=O)(OCC)OCC)c1nnnn12 (stereo not given) | 15.4 | 10 (≈ 26.3 µM) | 13.8 | 12.8 | 15 (≈ 39.4 µM) | 15 (≈ 39.4 µM) | 10 (≈ 26.3 µM) | 13.5
2 | CCOP(=O)(OCC)C(OC(C)=O)c1cc2ccc(C)cc2n2nnnc12 (stereo not given) | 14.1 | 10 (≈ 25.5 µM) | 13.4 | 15.2 | 10 (≈ 25.5 µM) | 15 (≈ 38.2 µM) | 10 (≈ 25.5 µM) | 13.2
3 | CCOP(=O)(OCC)C(OC(C)=O)c1cc2cccc(OC)c2n2nnnc12 (stereo not given) | 11.4 | 15 (≈ 36.7 µM) | 12.1 | 13.4 | 15 (≈ 36.7 µM) | 25 (≈ 61.2 µM) | 15 (≈ 36.7 µM) | 13.9
4 | CCOP(=O)(OCC)C(O)c1cc2cc(OC)ccc2n2nnnc12 (stereo not given) | 12.4 | 10 (≈ 27.3 µM) | 14.1 | 12.2 | 15 (≈ 40.9 µM) | 15 (≈ 40.9 µM) | 10 (≈ 27.3 µM) | 13.3
5 | CCOP(=O)(OCC)C(O)c1cc2ccc(OC)cc2n2nnnc12 (stereo not given) | 12 | 10 (≈ 27.3 µM) | 13.4 | 14.4 | 10 (≈ 27.3 µM) | 15 (≈ 40.9 µM) | 10 (≈ 27.3 µM) | 13.6
6 | CCOP(=O)(OCC)C(OC(C)=O)c1cc2cc(OC)ccc2n2nnnc12 (stereo not given) | 13.2 | 10 (≈ 24.5 µM) | 13.4 | 14.2 | 10 (≈ 24.5 µM) | 10 (≈ 24.5 µM) | 10 (≈ 24.5 µM) | 12.4
7 | CCOP(=O)(OCC)C(OC(C)=O)c1cc2ccc(OC)cc2n2nnnc12 (stereo not given) | 12.5 | 10 (≈ 24.5 µM) | 13.8 | 12.5 | 25 (≈ 61.2 µM) | 15 (≈ 36.7 µM) | 10 (≈ 24.5 µM) | 11.1
8 | CCOc1ccc2c(c1)cc(C(OC(C)=O)P(=O)(OCC)OCC)c1nnnn12 (stereo not given) | 12.1 | 10 (≈ 23.7 µM) | 14.1 | 14.5 | 10 (≈ 23.7 µM) | 10 (≈ 23.7 µM) | 10 (≈ 23.7 µM) | 13.8
9 | CCOP(=O)(OCC)C(O)c1cc2cccc(OC)c2n2nnnc12 (stereo not given) | 12.5 | 15 (≈ 40.9 µM) | 13.8 | 11.5 | 15 (≈ 40.9 µM) | 15 (≈ 40.9 µM) | 10 (≈ 27.3 µM) | 13.3
10 | CCOP(=O)(OCC)C(O)c1cc2cccc(C)c2n2nnnc12 (stereo not given) | 12.3 | 10 (≈ 28.5 µM) | 13 | 13.1 | 15 (≈ 42.8 µM) | 25 (≈ 71.4 µM) | 10 (≈ 28.5 µM) | 13.7
